G6PDH CS: L. mesenteroides G6PDH inhibition counter-screen; Purified L. mesenteroides G6PDH, diaphorase/resazurin coupled fluorescence, 45 min; inhibition, % at 5 µM; actives 0.12% (n = 200,000); AID 1020; in the data active means inhibition above about 50%
ROMK mod: modulators of human ROMK potassium channel; AID 1918; P48048; Tet-inducible ROMK, thallium flux fluorescence; actives lie on both sides; B-score at 10 µM; actives 2% (n = 130,000);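 active means signal ratio slope over the read window, or its plate-corrected B-score, at least 3 SD from the plate mean, either direction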;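 further: B-score of the F/F0 ratio slope over 7 to 12 s after thallium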
Diaphorase act: activates diaphorase or chemically reduces, flagging diaphorase assay artifacts; Diaphorase/resazurin coupled assay, resorufin fluorescence, 16 min; hits give high values; 1 = vehicle wells, 0 = NADH-free wells; activation factor at 20 µM; actives 0.005% (n = 190,000); AID 1229;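 active means diaphorase activity raised at least twofold by the compound at 20 µM; inactive means activation factor below 2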
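Test system: Clostridium kluyveri diaphorase, purified enzyme; input: enzyme 0.07 U/mL final; buffer or medium: 50 mM HEPES pH 7.4 with 4.542 mM MgCl2, 0.005% Tween 20; also added: 0.114 mM NADH and 0.1 mM resazurin, final amounts; schedule: 16 min enzyme reaction, ambient temperature; technique: fluorescence of resorufin, 544 nm excitation, 590 nm emission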
Diaph inh CS: inhibits diaphorase or chemically oxidizes, flagging diaphorase assay artifacts; diaphorase resazurin-to-resorufin fluorescence, NADH, 16 min; bacterial (C. kluyveri) enzyme, not human; inhibition, % at 20 µM; actives 0.69% (n = 190,000);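 active means primary screen inhibition at 20 µM above a set limit, cut at about 50% in these data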
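Assay system: diaphorase enzyme from Clostridium kluyveri. Quantity: enzyme working solution with 0.14 U/mL diaphorase. Schedule: reaction incubation of 16 min at room temperature. Technique: resorufin fluorescence, excitation 544 nm, emission 590 nm. Controls: No-NADH positive control and DMSO neutral control.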
PMI activator: increases human mannose-6-phosphate isomerase activity; P34949; purified human PMI, coupled resazurin fluorescence, 20 min; hits give high values; 1 = vehicle control, 0 substrate-free wells; activation factor at 20 µM; actives 0.005% (n = 190,000);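 active means activation factor of 2 or more at 20 µM, relative to plate controls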
Target sequence (P34949 whole entry, looked up): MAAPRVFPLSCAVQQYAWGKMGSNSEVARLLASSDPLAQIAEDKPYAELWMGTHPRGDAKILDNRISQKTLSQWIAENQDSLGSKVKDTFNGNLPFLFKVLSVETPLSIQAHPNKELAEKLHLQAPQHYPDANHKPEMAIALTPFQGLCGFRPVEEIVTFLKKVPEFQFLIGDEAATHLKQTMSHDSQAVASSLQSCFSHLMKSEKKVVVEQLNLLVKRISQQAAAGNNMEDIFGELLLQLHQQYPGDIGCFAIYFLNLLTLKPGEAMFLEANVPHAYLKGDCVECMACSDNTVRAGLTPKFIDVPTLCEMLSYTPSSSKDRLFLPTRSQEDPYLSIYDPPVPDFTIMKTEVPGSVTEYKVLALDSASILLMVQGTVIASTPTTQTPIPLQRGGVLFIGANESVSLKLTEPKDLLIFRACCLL
PMI act hi M6P: PMI (human) activation, high substrate | P34949 | coupled PMI enzyme assay, resazurin fluorescence, 20 min; hits give high values; 1 = untreated enzyme, 0 = substrate-free blank | activation factor at 20 µM | actives 0.34% (n = 190,000) | AID 1216;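 active means activation factor of 2 or more at 20 µM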
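Test system: human phosphomannose isomerase with PGI, G6PDH, diaphorase coupling enzymes; Amount: PMI at 15 ng/mL final; Reagent: Mannose-6-phosphate 1.0 mM (near-saturating) plus 0.22 mM NADP+; Timing: 20 min, room temperature; Technique: resorufin fluorescence at Ex 544/Em 590 nm; Dosing: 20 µM single dose.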
Numbers stand for hits; i = inactive; nt = no result shown. In the library only some 2.2% were active in any assay of this set; here they are far more common.

SMILES	G6PDH CS	ROMK mod	Diaphorase act	Diaph inh CS	PMI activator	PMI act hi M6P
O=c1c2oc3ccccc3c2[nH]c(=S)n1-c1ccc(F)cc1	i	i	i	59	i	i
CC1=NN(CCC#N)C(=O)/C1=C/c1ccc(N(C)C)cc1	i	i	i	i	i	i
CCN=C(NS(=O)(=O)c1ccc(Br)cc1)c1ccc(Cl)cc1	i	i	i	i	i	i
CCOC(=O)c1c(-c2ccccc2)csc1NC(=O)C1CCCO1 (centres undefined)	i	i	i	i	i	i
COc1cc(/C=C2/SC(=S)NC2=O)ccc1OS(=O)(=O)c1ccc(C)cc1	i	i	i	50	i	i
NC(=S)N/N=C\c1c2ccccc2cc2ccccc12	i	i	i	i	i	2.3
Cc1ccc(S(=O)(=O)N2CCC(NC(=O)c3cccc(C)c3)CC2)cc1	i	nt	i	i	i	i
COc1ccccc1NC(=O)c1cc(C)nc2ccccc12	i	i	i	63.0	i	i
Oc1ccc(Nc2nc(N3CCCC3)c3ccccc3n2)cc1	i	-4.8	i	i	i	i
CCOC(=O)c1sc2nc(C)nc(SCC(=O)N(C)C3CCS(=O)(=O)C3)c2c1C (centres undefined)	i	i	i	i	i	i
Cc1ccccc1OCC(O)CN1CCN(CCN2C(=O)c3cccc4cccc(c34)C2=O)CC1 (centres undefined)	i	nt	i	i	i	i
O/N=C(/CN(O)/C=C1/C=CC=N1)c1cccs1	i	-5	i	i	i	i
CC(C)Oc1cccc(C(=O)NC(=S)Nc2ccccc2)c1	i	nt	i	i	i	i
COC(=O)CC1=NN(c2nc3ccccc3s2)C(=O)/C1=C/N(C)C	i	i	i	i	i	i
O=C(CSc1nc2c(cnn2-c2ccc(F)cc2)c(=O)[nH]1)N1CCCc2ccccc21	i	i	i	63.2	i	i
CCOc1ccc(NC(=O)COC(=O)C2(C)CC2(Cl)Cl)c([N+](=O)[O-])c1 (centres undefined)	i	i	i	i	i	i
Cc1ccc(-n2c(=O)c3ccccc3n(CC(=O)C(C)(C)C)c2=O)cc1	i	i	i	i	i	i
CC(C)[C@H](NC(N)=O)C(=O)NCCc1ccc(Cl)cc1	i	i	i	66.8	i	i
COc1cc(CN2CCC(C(=O)N3CCN(c4ccccc4F)CC3)CC2)cc(OC)c1O	54.5	nt	i	i	i	i
CNc1nc(Cl)nc(NC(C)(C)C)n1	i	nt	i	i	i	i
CCOc1ncccc1C(=O)N1CCN(C(=O)c2ccccc2)CC1	i	i	i	i	i	i
O=C(N/N=C/c1ccc(-c2ccccc2[N+](=O)[O-])o1)[C@H]1C[C@@H]1c1ccccc1	i	nt	i	52	i	i
Fc1ccc(-c2n[nH]c(=S)n2CC2CCCO2)cc1 (centres undefined)	i	2.4	i	i	i	i
Cc1nc(Nc2ccc(C(=O)O)cc2)sc1-c1ccccc1	i	3.68	i	i	i	i
COc1ccc(NC(=O)CNc2cc(S(=O)(=O)N3CCOCC3)ccc2NCC2CCCO2)cc1 (centres undefined)	i	i	i	i	i	i
SMILES	G6PDH CS	ROMK mod	Diaphorase act	Diaph inh CS	PMI activator	PMI act hi M6P
Cc1ccc(/C=C2\C(=O)ON=C2c2ccccc2)o1	i	i	i	i	i	i
O=C(c1c[nH]c(C(=O)C(Cl)(Cl)Cl)c1)c1ccc(F)cc1Cl	i	i	i	59.8	i	i
COc1cc2c(cc1OC)CN(Cc1cc(OC)c(O)c(OC)c1)CC2	52.6	i	i	i	i	i
CCn1c(=S)[nH]c2scc(-c3cccs3)c2c1=O	i	12.8	i	i	i	i
CCOc1cc(/C=N/NC(=O)C(C)Sc2ccccc2)ccc1O (centres undefined)	i	nt	i	i	i	i
N=C1/C(=C/c2ccc(-c3cccc(C(=O)O)c3)o2)C(=O)N=C2SC=C(c3ccccc3)N12	i	2.3	i	54	i	i
Cc1ccc([N+](=O)[O-])c2c1C(N1CC(C)OC(C)C1)C(C)(C)O2 (centres undefined)	i	i	i	i	i	i
CN(C)c1ccc(/C=N/n2c(-c3cccnc3)n[nH]c2=S)cc1	i	i	i	72.1	i	i
COc1cc(-c2nnc(SCc3cc(=O)oc4cc(O)c(O)cc34)o2)cc(OC)c1OC	i	i	i	67	i	i
O=C(O)Cc1ccc(C(=O)c2ccc(Cl)cc2Cl)s1	i	i	i	83	i	i
Cc1nc(SCC(=O)Nc2c(C)nn(C)c2C)c2cnn(-c3ccccc3)c2n1	i	nt	i	i	i	i
COc1cc(O)c(NC(C)=O)c2nonc12	i	i	i	63	i	i
CCOC(=O)c1cc(-c2ccc(F)cc2)n(CCC(=O)NC2CCN(Cc3ccccc3)CC2)c1C	i	i	i	i	i	i
Nc1cccnc1-n1nc(C(F)(F)F)cc1C(F)(F)F	i	i	i	i	i	i
COC(=O)C/C=N/N=C1/NC(=O)/C(=C/C(=O)O)S1	nt	i	nt	nt	nt	nt
Cc1cc(C(=O)CSc2n[nH]c(-c3ccccc3F)n2)c(C)n1Cc1cccs1	i	i	i	50	i	i
COc1ccc(-n2c3c(cc(C(=O)NNc4ccccc4)c2=O)C(=O)CC(C)(C)C3)cc1	i	i	i	i	i	2.1
COc1ccc(NC(=S)N(CCCN2CCCC2)Cc2cccn2Cc2ccc(Cl)cc2)cc1Cl	i	i	i	i	i	i
CCOC(=O)N1CCN(C(=O)c2c(N)no[n+]2[O-])CC1	i	nt	i	i	i	i
CCOC(=O)c1ccc(N2N=C(C)/C(=C/C=C/c3ccco3)C2=O)cc1	i	i	i	i	i	i
COC(=O)N/N=C/c1sc(N2CCCCC2)nc1-c1cccs1	i	i	i	i	i	i
Cc1ccc(C(=O)N/C(=C\c2ccc(-c3ccc(Cl)cc3)o2)C(=O)NCCCN(C)C)cc1	i	i	i	i	i	i
C/C(=N\Nc1ccc(Cl)c(C(=O)O)c1)c1ccc2c(c1)OCO2	i	i	i	i	i	2.8
Cc1ccc2cc(C)c3nnc(SCc4ccc(C(=O)O)cc4)n3c2c1C	nt	i	nt	nt	nt	nt

Compound activity: PubChem BioAssay, several laboratories
